Data published in ChEMBL document CHEMBL1155448, “(3-Phenylsulfonylcycloalkano[e and d]pyrazolo[1,5-a]pyrimidin-2-yl)amines: potent and selective antagonists of the serotonin 5-HT6 receptor” (J Med Chem, 2010).

Experiments:
[1] = biological target: 5-hydroxytryptamine receptor 2B (Homo sapiens, UniProt P41595); assay: Antagonist activity at human 5HT2B receptor expressed in HEK293 cells assessed as inhibition of alpha-Me-serotonin-induced intracellular calcium mobilization by spectrophotometry; format: functional, cell-based
Method in brief: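 Tetracycline-induced T-Rex 5-HT2B HEK cells, Fura-2AM loaded (4 μM, 30 min, room temp, dark), suspended at (3-4) × 10⁶ cells/mL, diluted into HEPES-buffered saline with 1.8 mM CaCl₂ in stirred cuvette. Compound added after 20-30 s baseline, then serotonin challenge; Fura-2 ratio 340/380 nm excitation, 510 nm emission. Ki from concentration-dependent inhibition; geometric mean of three to four experiments, duplicate curves.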

[2] = biological target: T1, 5-hydroxytryptamine receptor 6 (Homo sapiens, UniProt P50406); assay: Antagonist activity at human 5HT6 receptor expressed in HEK293 cells assessed as inhibition of serotonin-induced cAMP release; format: functional, cell-based
Method in brief: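 Tetracycline-induced T-Rex 5-HT6 HEK cells in HBSS with 1 mM MgCl₂, 1 mM CaCl₂, 5 mM HEPES pH 7.4, 100 μM IBMX; compounds 15 min (0.1% DMSO final), then serotonin 10 nM final for 30 min at room temp. cAMP by LANCE TR-FRET. Ki from concentration-dependent inhibition; geometric mean of three to four independent experiments, each curve in duplicate.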

[3] = biological target: T2, hERG (KCNH2) (Homo sapiens, UniProt Q12809); assay: Inhibition of human ERG expressed in […] cells at 10 uM after 3 to 8 mins by voltage clamp assay; format: cell-based; conditions: HEK297 cells that express human ERG
Method in brief: (§1)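 Automated whole-cell voltage clamp at 25 °C on HEK cells stably expressing human hERG; K-based intracellular (pH 7.2), Na-based extracellular (pH 7.4) solutions. 2 s pulses to +20 mV, 15 s interpulse; compound until steady current (3-8 min), washout, 10 μM cisapride control. Percent of vehicle tail current; triplicate, mean ± SEM at highest concentration.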

[4] = biological target: T2, hERG (KCNH2); assay: Inhibition of human ERG expressed in […] cells at 3 uM after 3 to 8 mins by voltage clamp assay; format: cell-based; conditions: HEK297 cells that express human ERG; method in brief: as §1
[5] = biological target: T1, 5-hydroxytryptamine receptor 6; assay: Antagonist activity at 5HT6 receptor; format: functional
Method in brief: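 Human 5-HT6R expressed in HEK293 cells (T-Rex, tetracycline-induced a day before). Compounds preincubated 15 min in HBSS with 1 mM MgCl2, 1 mM CaCl2, 5 mM HEPES pH 7.4, 100 μM IBMX, 0.1% DMSO final. Serotonin then added to 10 nM final, 30 min at room temperature. cAMP measured by LANCE TR-FRET. Ki from concentration-dependent inhibition, geometric mean of 3-4 experiments, duplicate curves.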

[6] = biological target: T1, 5-hydroxytryptamine receptor 6; assay: Displacement of [3H]lysergic acid diethylamide from human recombinant 5HT6 receptor expressed in human HeLa cells; format: cell-based
Method in brief: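 Ki from concentration-dependent displacement of [3H]lysergic acid diethylamide in a contracted radioligand binding assay; each curve measured in duplicate.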

[7] = biological target: T2, hERG (KCNH2); assay: Inhibition of human ERG expressed in […] cells at 90 uM after 3 to 8 mins by voltage clamp assay; format: cell-based; conditions: […] cells that express human ERG; method in brief: as §1

T2 sequence (Q12809 whole entry): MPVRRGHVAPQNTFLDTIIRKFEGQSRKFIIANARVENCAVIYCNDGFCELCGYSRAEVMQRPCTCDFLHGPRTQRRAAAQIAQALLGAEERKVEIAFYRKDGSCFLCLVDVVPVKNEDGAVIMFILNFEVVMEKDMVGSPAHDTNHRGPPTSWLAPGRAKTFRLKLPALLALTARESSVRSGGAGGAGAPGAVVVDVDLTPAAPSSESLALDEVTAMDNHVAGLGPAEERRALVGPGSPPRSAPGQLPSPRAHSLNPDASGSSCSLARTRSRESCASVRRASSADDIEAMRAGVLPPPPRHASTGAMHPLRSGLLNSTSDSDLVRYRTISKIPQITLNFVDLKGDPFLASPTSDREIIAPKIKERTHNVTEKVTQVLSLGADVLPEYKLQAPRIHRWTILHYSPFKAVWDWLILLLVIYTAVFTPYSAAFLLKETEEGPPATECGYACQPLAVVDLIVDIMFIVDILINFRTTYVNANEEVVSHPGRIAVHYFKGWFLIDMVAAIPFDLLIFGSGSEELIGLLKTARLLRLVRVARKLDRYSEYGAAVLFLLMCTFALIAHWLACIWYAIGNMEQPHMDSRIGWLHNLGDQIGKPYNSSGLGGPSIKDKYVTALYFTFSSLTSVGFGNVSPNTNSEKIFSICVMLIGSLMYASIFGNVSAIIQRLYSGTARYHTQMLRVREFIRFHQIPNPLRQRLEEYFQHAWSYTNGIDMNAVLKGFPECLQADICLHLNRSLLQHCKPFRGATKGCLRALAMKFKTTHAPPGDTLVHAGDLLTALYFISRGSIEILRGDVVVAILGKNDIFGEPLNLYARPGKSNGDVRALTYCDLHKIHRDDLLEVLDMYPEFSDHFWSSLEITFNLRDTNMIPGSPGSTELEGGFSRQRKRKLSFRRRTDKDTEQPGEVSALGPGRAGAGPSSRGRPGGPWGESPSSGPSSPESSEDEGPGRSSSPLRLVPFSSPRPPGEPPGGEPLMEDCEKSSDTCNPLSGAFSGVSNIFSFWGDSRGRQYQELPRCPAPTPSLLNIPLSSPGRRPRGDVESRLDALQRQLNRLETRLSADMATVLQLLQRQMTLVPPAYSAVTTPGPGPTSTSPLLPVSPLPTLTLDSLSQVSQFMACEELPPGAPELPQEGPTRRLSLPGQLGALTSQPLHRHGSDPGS
T1 sequence (P50406 whole entry): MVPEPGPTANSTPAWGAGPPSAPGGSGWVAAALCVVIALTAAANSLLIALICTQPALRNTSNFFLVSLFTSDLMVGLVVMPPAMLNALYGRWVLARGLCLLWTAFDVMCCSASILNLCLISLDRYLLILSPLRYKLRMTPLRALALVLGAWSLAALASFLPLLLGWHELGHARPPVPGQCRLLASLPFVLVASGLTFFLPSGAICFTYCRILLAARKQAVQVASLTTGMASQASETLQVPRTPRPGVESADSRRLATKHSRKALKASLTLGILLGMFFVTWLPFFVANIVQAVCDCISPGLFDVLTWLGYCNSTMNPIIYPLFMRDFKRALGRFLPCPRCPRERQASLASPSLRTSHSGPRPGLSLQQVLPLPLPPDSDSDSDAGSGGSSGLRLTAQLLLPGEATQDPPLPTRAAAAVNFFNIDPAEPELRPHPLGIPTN
Sequence of 5-hydroxytryptamine receptor 2B (P41595 whole entry): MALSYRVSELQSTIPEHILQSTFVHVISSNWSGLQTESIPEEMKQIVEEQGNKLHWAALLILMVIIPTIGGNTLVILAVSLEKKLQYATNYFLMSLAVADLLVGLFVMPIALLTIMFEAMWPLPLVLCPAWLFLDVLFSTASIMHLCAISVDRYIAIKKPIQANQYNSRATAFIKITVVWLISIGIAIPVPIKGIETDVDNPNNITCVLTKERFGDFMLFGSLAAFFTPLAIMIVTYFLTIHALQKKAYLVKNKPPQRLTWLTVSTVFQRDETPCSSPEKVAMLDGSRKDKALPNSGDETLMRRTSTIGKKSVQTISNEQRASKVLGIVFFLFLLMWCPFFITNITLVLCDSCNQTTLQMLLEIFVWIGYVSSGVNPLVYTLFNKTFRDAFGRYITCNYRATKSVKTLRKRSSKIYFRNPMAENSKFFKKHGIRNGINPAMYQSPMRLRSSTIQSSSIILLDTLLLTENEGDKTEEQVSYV

| SMILES | Ki [1] [nM] | Ki [2] [nM] | also measured |
| --- | --- | --- | --- |
| Cc1nc2c(S(=O)(=O)c3ccccc3)c(N3CCNCC3)nn2c2c1CCCC2 |  | 1760 |  |
| CNc1nn2c3c(c(C)nc2c1S(=O)(=O)c1ccccc1)CCCC3 |  |  | inhibition at 10 µM [3]: 52.4% |
| CNc1nn2c(C)c3c(nc2c1S(=O)(=O)c1ccccc1)CCCC3 |  |  | inhibition at 3 µM [4]: 12.5% |
| Cc1nc2c(S(=O)(=O)c3ccccc3)c(N3CCNCC3)nn2c2c1CCC2 |  | 869 |  |
| CSc1nn2c3c(c(C)nc2c1S(=O)(=O)c1ccccc1)CCCC3 |  |  | IC50 [5]: 6 nM |
| Cc1nc2c(S(=O)(=O)c3ccccc3)c(N(C)C)nn2c2c1CCC2 |  | 25.5 |  |
| CN(C)c1nn2c3c(cnc2c1S(=O)(=O)c1ccccc1)CCC3 |  | 28.8 |  |

Second part, led by results:

| Ki [1] [nM] | Ki [2] [nM] | SMILES | also measured |
| --- | --- | --- | --- |
| 169 | 0.542 | CNc1nn2cc3c(nc2c1S(=O)(=O)c1ccccc1)CCCC3 |  |
| 464 | 0.375 | CNc1nn2c3c(cnc2c1S(=O)(=O)c1ccccc1)CCC3 | Ki [6]: 0.088 nM; inhibition at 90 µM [7]: 29.5% |
| 188 | 0.413 | CNc1nn2c3c(c(C)nc2c1S(=O)(=O)c1ccccc1)CCC3 | inhibition at 3 µM [4]: 4.3% |
| 153 | 0.259 | CNc1nn2c3c(cnc2c1S(=O)(=O)c1ccccc1)CCCC3 |  |
